Only some compounds are listed: those with a hit (about 3.5% of all), similar ones and a draw of the others.
RGS4 pot = RGS4 potentiators or activators, primary screen, cell-based, HEK293 M3R inducible RGS4, calcium flux; 310,000 compounds, 0.92% hits; AID 463111, 2010; carbachol calcium flux Fluo4; stronger effect = lower value; B-score at 10 µM;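 active means B-score of the integrated calcium signal more than 4 SD below the library mean, with starting fluorescence not abnormally high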;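 further: negative B-score means reduced calcium response which marks RGS4 activation or potentiation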
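System: HEK293 FlpIn-TREx cells, stable M3R, doxycycline-inducible RGS4. Timing: overnight RGS4 induction, 30 min dye load 37 °C, 20 min compound RT. Also added: carbachol, ECmax concentration. Measured by: Fluo4 fluorescence kinetic imaging of calcium. Evaluation: integrated calcium ratio converted to B score.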
MrgX1 antagonist = antagonists of human MrgX1 receptor, primary screen, HEK293 cells, Fluo-4 calcium flux; Mas-related G-protein coupled receptor member X1 (Homo sapiens), Q96LB2; B-score at 10 µM; AID 588676, 2011; BAM8-22 antagonism; stronger effect = lower value; 310,000 compounds, 1.3% hits;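 active means calcium-response B-score plate-corrected more than 3 library SD below zero, starting fluorescence within 5 deviations, no agonist response on first addition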;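 further: peak minus trough fluorescence over baseline after final BAM8-22 challenge near maximal dose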
Target sequence (Q96LB2 whole entry, looked up): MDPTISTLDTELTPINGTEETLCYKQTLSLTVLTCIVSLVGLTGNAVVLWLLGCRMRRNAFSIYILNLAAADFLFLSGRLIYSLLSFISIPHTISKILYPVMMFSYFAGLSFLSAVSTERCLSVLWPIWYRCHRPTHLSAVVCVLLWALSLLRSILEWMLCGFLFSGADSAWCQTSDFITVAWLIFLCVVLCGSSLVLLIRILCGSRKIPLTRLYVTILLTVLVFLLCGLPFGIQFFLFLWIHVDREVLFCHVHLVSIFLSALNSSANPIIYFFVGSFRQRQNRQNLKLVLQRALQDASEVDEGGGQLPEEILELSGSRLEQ
RGS4 inh = RGS4 inhibitors, primary screen, cell-based, HEK293 M3R inducible RGS4, calcium flux | B-score at 10 µM | Fluo-4 calcium flux; stronger effect = higher value; triggered by carbachol at its EC20 | 310,000 compounds, 0.45% hits | AID 463165, 2010;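 active means B-score, a plate-corrected calcium signal, over three deviations above library mean, with baseline fluorescence within five deviations of library mean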;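 further: RGS4 expression induced by doxycycline in cells with stable M3 receptor; B-score is computed from the integrated fluorescence ratio over baseline after carbachol; higher B-score means a larger calcium signal and so more RGS4 inhibition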
Target sequence (P49798 whole entry, looked up): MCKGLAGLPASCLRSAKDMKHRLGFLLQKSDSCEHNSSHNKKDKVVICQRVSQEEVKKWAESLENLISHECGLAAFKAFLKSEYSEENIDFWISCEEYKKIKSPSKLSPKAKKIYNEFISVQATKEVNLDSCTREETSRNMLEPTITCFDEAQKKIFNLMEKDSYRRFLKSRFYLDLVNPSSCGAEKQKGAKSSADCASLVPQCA
MrgX1 allo act = positive allosteric modulators of MrgX1, primary screen, HEK293 cells, Fluo-4 calcium flux | 310,000 compounds, 0.63% hits | Mas-related G-protein coupled receptor member X1 (Homo sapiens), Q96LB2 | FDSS; stronger effect = higher value | AID 588675, 2011 | B-score at 10 µM;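 active means plate-corrected calcium response at least 3 library SD above typical, normal starting fluorescence, not activating the receptor alone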;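 further: compound read alongside a low EC10 to EC30 dose of BAM8-22 agonist; peak minus trough fluorescence over baseline measured at the second addition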
MrgX1 agonist = agonists of human MrgX1 receptor, primary screen, HEK293 cells, Fluo-4 calcium flux; Fluo-4 calcium fluorescence, agonist mode; stronger effect = higher value; B-score at 10 µM; 310,000 compounds, 0.44% hits; AID 588627, 2011;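 active means calcium response B-score plate-corrected fluorescence ratio at least 3 library SD, with starting fluorescence B-score inside 5 SD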
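System – MrgX1-expressing HEK293 cells · Incubation – cells plated overnight, dye loaded 0.5 h 37 °C, 0.5 h room temperature · Technique – kinetic Fluo-4 NW fluorescence of intracellular calcium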
RGS4 act valid = reduced carbachol calcium response, RGS4-induced M3R cells, confirmation, RGS4 activator project, cell-based, HEK293 M3R/RGS4 inducible, calcium flux, duplicate; 1,100 compounds, 89% hits; inhibition, % at 10 µM; AID 602282, 2012; shares compounds with RGS4 pot; carbachol calcium flux Fluo4;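 active means inhibition above 3 SD of the buffer control wells, cut at about 41% in these data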;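 further: signal is the integrated peak-minus-minimum Fluo4 fluorescence over baseline ratio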
RGS4 act ctr = RGS4 activator counter-screen hit in non-induced cells; shares compounds with RGS4 pot; HEK293 M3R non-induced RGS4, Fluo4 calcium flux; after carbachol challenge at its EC90; AID 602283; inhibition, % at 10 µM; 1,100 compounds, 82% hits;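 active means inhibition exceeding 3 SD of buffer-only control wells, cut at about 26% in these data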;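 further: percent drop in integrated peak-minus-baseline over baseline Fluo4 ratio after carbachol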
Large screens that a line does not name were inactive (follow-up assays come after a bar, where shown).

Cc1cc(C)c(S(=O)(=O)Nc2ccc3c(c2)CCC3)c(C)c1	RGS4 pot -10 | RGS4 act valid 92 | RGS4 act ctr 74
O=C(NNc1ccc(Cl)nn1)c1ccc(Cl)cc1	none
c1cc2c3c(cccc3c1)C(N1CCOCC1)=N2	none
COc1cccc(CN2CCCC(C(=O)Nc3ccc(-c4cscn4)cc3)C2)c1 (centres undefined)	RGS4 pot -9.9 | RGS4 act valid 92 | RGS4 act ctr 62
CC(C)CSc1oc(-c2ccco2)nc1S(=O)(=O)c1ccccc1	none
CC(NC(=O)c1ccccc1)C(=O)N/N=C/c1ccccc1 (centres undefined)	none
COc1ccc(NC(=O)Cn2cnc3sc(C)c(S(=O)(=O)N4CCOCC4)c3c2=O)cc1Cl	none
Cc1ccc(N2C(=O)CSC2c2c(F)cccc2Cl)cc1 (centres undefined)	RGS4 pot -10 | RGS4 act valid 93 | RGS4 act ctr 92
Cc1ccc(NS(=O)(=O)c2cc(Br)cnc2N)cc1C	RGS4 pot -8 | RGS4 act valid 94 | RGS4 act ctr 94
O=C(NCCCn1ccnc1)c1cc(-c2cccc(O)c2)on1	none
CCO[C@H]1OC(C(=O)N2CCN(C)CC2)=C[C@@H](C)[C@@H]1CCCO	none
CC1=NN(c2ccc([N+](=O)[O-])cc2)C(c2ccccc2)C1 (centres undefined)	none
c1ccc(CC2CCN(C3=Nc4cccc5cccc3c45)CC2)cc1	RGS4 pot -9.1, MrgX1 antagonist -5.7 | RGS4 act valid 94 | RGS4 act ctr 98
CCOC(=O)Cn1c(-c2ccccc2)cc(SC)c(C#N)c1=O	RGS4 pot -9.2 | RGS4 act valid 90 | RGS4 act ctr 79
Cc1cc(C)nc(/N=C(\N)N(Cc2ccccc2)Cc2ccccc2)n1	RGS4 pot -8.5 | RGS4 act valid 92 | RGS4 act ctr 95
Clc1ccc(-n2nnnc2-c2ccccc2)cc1	none (no result: RGS4 pot, RGS4 inh)
NS(=O)(=O)c1ccc(NS(=O)(=O)c2ccc3c(c2)OCCO3)cc1	none
COc1ccc(-c2noc(CN3CCCCC3c3nccn3C)n2)cc1 (centres undefined)	RGS4 pot -7.6 | RGS4 act valid 66 | RGS4 act ctr 84
CCOC(=O)c1[nH]c2ccc(Br)cc2c1NC(=O)CCN1CCC(C)CC1	none
CN1/C(=C\C(=O)Nc2ccc(F)cc2)C(C)(C)c2ccccc21	RGS4 pot -8.8 | RGS4 act valid 50 | RGS4 act ctr 26
Cc1noc(C)c1COc1ccc(C(=O)OCc2nnc(-c3ccc(Cl)cc3)o2)cc1	none
O=C(C[n+]1cc(-c2ccc(Cl)cc2)n2c1CCCCC2)c1ccccc1	none
CCCOc1ccc(C(O)(CCC)CCN2CCCCC2)cc1 (centres undefined)	RGS4 pot -8.34 | RGS4 act valid 87.5 | RGS4 act ctr 35.8
Cc1ccc(S(=O)(=O)n2c(N)nc3ccccc32)cc1	RGS4 pot -7.8 | RGS4 act valid 92 | RGS4 act ctr 96
CN(C)C/C=C/C(O)(c1ccccc1)c1ccccc1	RGS4 pot -9.3 | RGS4 act valid 93 | RGS4 act ctr 75
COc1ccc(CNC(=O)c2nccnc2CO)cc1	none
CCCc1nnc(NC(=O)CCC(=O)N2CCCCC2CC)s1 (centres undefined)	RGS4 pot -7.85 | RGS4 act valid inactive | RGS4 act ctr inactive
COc1cccc(/C=N/n2c(N)nc3ccccc32)c1OC	none
COc1ccccc1C(=O)NCC1CCN(c2ccc(S(=O)(=O)N3CCOCC3)cc2)CC1	RGS4 pot -7.8 | RGS4 act valid 93 | RGS4 act ctr 86
N#CCC(=O)N/N=C/c1c(-c2ccccc2)n(-c2ccccc2)c2ccccc12	RGS4 pot -12 | RGS4 act valid 86 | RGS4 act ctr 50
CC1CCN(c2ccccc2NC(=O)c2ccc(Br)o2)CC1	RGS4 pot -9.4 | RGS4 act valid 54 | RGS4 act ctr inactive
CC(NS(=O)(=O)OCC(Cl)(Cl)Cl)c1ccc(C(C)(C)C)cc1 (centres undefined)	RGS4 pot -8 | RGS4 act valid 91 | RGS4 act ctr 94
CCCCn1c2ccc(F)cc2c2nnc(SCCN3CCCCC3)nc21	RGS4 pot -7.8 (no result: MrgX1 antagonist, MrgX1 allo act, MrgX1 agonist) | RGS4 act valid 84 | RGS4 act ctr 35
O=S(=O)(Nc1ccc(N2CCCCC2)cc1)c1cccs1	none
COc1ccc(OC)c(/C=C/c2nc3ccccc3[nH]c2=O)c1	RGS4 pot -7.7 | RGS4 act valid 60 | RGS4 act ctr 44
O=C1CCC(C(=O)Nc2cccc(Br)c2)N1 (centres undefined)	none
COC(=O)c1sc(SC)c(-c2ccon2)c1C	none
CCOC(=O)C1CCN(C(=O)C2CCN(c3nnc(-n4cccc4)s3)CC2)CC1	none
CC(C)c1ccc(N(CC(=O)NCc2ccc(F)cc2)C(=O)c2csnn2)cc1	none
NC(=O)CCN1CCN(Cc2nc(C(c3ccccc3)c3ccccc3)no2)CC1	RGS4 pot -8.7 | RGS4 act valid 92 | RGS4 act ctr 58
CC(C)NC(=O)CN1CCN(Cc2nc(C(c3ccccc3)c3ccccc3)no2)CC1	RGS4 pot -7.6 | RGS4 act valid 92 | RGS4 act ctr 58
Cc1ccc2nc(N3CCN(c4cccc(C)c4C)CC3)c3nnnn3c2c1	none
COc1ccc(OC)c(NC(=O)c2ccc(OC3CSC3)cc2)c1	none
CCN1CCN(c2nc(-c3ccccc3)c3ccccc3n2)CC1	RGS4 pot -8.6 | RGS4 act valid 82 | RGS4 act ctr 40
COc1ccc(N2C(=O)CC(N(CCc3ccccc3)C(=O)c3ccccc3)C2=O)cc1 (centres undefined)	RGS4 pot -11 | RGS4 act valid inactive | RGS4 act ctr inactive
CCOc1cccc(C(=O)NC(=S)Nc2ccc(N3CCN(CC)CC3)cc2)c1	RGS4 pot -11 | RGS4 act valid 92.0 | RGS4 act ctr 86.8

Source: PubChem BioAssay
